Screening results from PubChem BioAssay.
Hits are enriched below; roughly 2.2% of the tested compounds scored in any of these assays.
PKD1 kinase inh = inhibitors of human PKD1 kinase, biochemical, fluorescence polarization; Serine/threonine-protein kinase D1 (Homo sapiens), Q15139; PKD1 kinase fluorescence polarization assay; inhibition, % (test concentration not listed); 0.056% of 200,000 active; in the data active = inhibition above about 50%
Wee1 stabilizer = Wee1 degradation inhibitors, primary screen, cell-based, HeLa, Wee1K328M-luciferase, luminescence | HeLa Luc-Wee1K328M stability; 100% = proteasome inhibitor MG132 effect | Wee1-like protein kinase (Homo sapiens), P30291 | reporter increase, % at 5 µM | 1.2% of 220,000 active;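 active = activation above the mean of all tested compounds plus 3 SD, set per screening run, cut at about 8.8% in these data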;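 note: cells exposed to compound for 20 h before luminescence read; 0% = DMSO alone and 100% = MG132 at 30 µM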
FLuc inhib CS = firefly luciferase enzyme inhibitors, primary screen, artefact control for luciferase-based inhibitor screens, biochemical, luminescence, ATPLite | 10 min | inhibition, % at 10 µM | 1.5% of 200,000 active | AID 1006, 2008;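 active = inhibition above about 50% when tested at 10 µM, limit read from the data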
TRAIL sens C8 = viability loss with TRAIL in NB7+C8 cells, primary screen, TRAIL sensitizer project, cell-based, ATPlite luminescence; inhibition (viability loss, TRAIL sensitization), % at 10 µM; 1% of 360,000 active; AID 624354, 2012;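 active = compounds causing at least 50% loss of cell viability in the single-dose screen, relative to plate controls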
PPC-1+TRAIL kill = compounds killing PPC-1 cancer cells with TRAIL present, primary screen, TRAIL potentiator project, ATPLite luminescence, uHTS | PPC-1 cells + TRAIL, ATPLite viability luminescence | AID 1443, 2008 | 0.41% of 220,000 active | cell killing (% activity), % at 4 µM or 5 µM;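 active = cell killing above 50% in the first pass at 4 µM, then a duplicate retest at 5 µM averaging 50% or more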;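 note: plate controls were cells with TRAIL plus DMSO for no effect and medium-only wells lacking cells for full effect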
FLuc stim CS = FLuc activators, initial screening, artefact control for FLuc-dependent activation tests, biochemical, ATPlite luminescence. Luciferin 4-monooxygenase (Photinus pyralis), P08659. ATPlite luciferase biochemical, 10 min; 0 = ATP-free wells, 1 = DMSO control. activation factor at 10 µM. 200,000 tested, under 10 active;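 active = luciferase activation factor, scaled between plate controls, of at least 2 with compound at 10 µM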
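System: Luciferase/luciferin detection reagent, cell-free biochemical luciferase assay | Medium: PBS buffer for ATP | Dosing: Test compounds dosed from 2 mM stocks in 100% DMSO | Timing: 10 min at ambient temperature | Signal: Luminescence measurement of luciferase light output | Evaluation: Luciferase activation, seen as luminescence increase over controls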
* marks the source's active call; other numbers are inactive results; x = no result shown.

SMILES	PKD1 kinase inh	Wee1 stabilizer	FLuc inhib CS	TRAIL sens C8	PPC-1+TRAIL kill	FLuc stim CS
CCn1c(O)c(C=NCCN2CCOCC2)c(=O)[nH]c1=S	x	6	x	-4	-1	x
O=C(c1ccc2c(c1)OCO2)C1CCCN(CC2CCCCC2)C1 (stereo not given)	2	-2	-2	1	-1	1
CC(=O)OC1N=C(c2ccccc2)c2cc(Br)ccc2N(C)C1=O (stereo not given)	6	2	-5	-1	8	1.1
CCCC1(CCC)C(=O)NC(=NCc2ccccc2)NC1=O	4	0	-6	77*	2	1.1
CC(=O)OC1CC(OC2C(O)CC(OC3C(O)CC(OC4CCC5(C)C(CCC6C5CCC5(C)C(C7=CC(=O)OC7)CCC65O)C4)OC3C)OC2C)OC(C)C1OC1OC(CO)C(O)C(O)C1O (stereo not given)	x	x	x	66*	x	x
C=C(CO)CC1CC(O)[C@]2(C)OC3CC4OC5C[C@]6(C)O[C@]7(C)CCC8OC9C[C@]%10(C)OC%11C(C)=CC(=O)OC%11CC%10OC9C[C@@H](C)C8OC7CC6O[C@]5(C)C/C=C\C4OC3CC2O1 (stereo not given in full)	1	-2	-1	8	7	1
COc1ccc(-c2nc3ccccc3c(=O)o2)cc1	2	-3	55*	55*	47	0.5
CC(C)CCn1c(=O)c(C(=O)Nc2ccccc2S(N)(=O)=O)c(O)c2ccccc21	-6	0	-2	52*	12	1
CCCCCn1c(=O)c(C(=O)Nc2nc3ccccc3[nH]2)c(O)c2ccccc21	x	10*	x	27	20	x
CCN(CC)C(=O)c1ccc(NC(=O)c2cccc(F)c2)cc1	2	8.8*	25	12	20	0.7
CC1=CC2OC3CC4OC(=O)C=CC=CC(=O)OCCC(C)C(O)C(=O)OCC2(CC1O)C4(C)C31CO1 (stereo not given)	x	x	x	72*	x	x
CCOC(=O)[C@]12Cc3cc(C)ccc3[C@H]1N(Cc1ccccc1)C(=O)c1ccccc12	x	x	x	12	x	x
COc1ccc(-c2ccc3c(c2)CN(C(=O)CCc2ccccc2)Cc2cnnn2-3)cc1	x	x	x	-13	x	x
CN(C)C(Cc1ccccc1)C(=O)c1cccs1 (stereo not given)	-13	5	-1	x	5	1
CN(C)c1ccc(NC(=O)CN2C(=O)CN=C(c3ccccc3)c3cc(Cl)ccc32)cc1	-3	1	-7	-8	12	1.1
CC(=O)OC(C)(C)/C=C/C(=O)[C@](C)(O)[C@H]1[C@H](O)C[C@@]2(C)[C@@H]3CC=C4[C@H](C[C@H](O)C(=O)C4(C)C)[C@]3(C)C(=O)C[C@]12C	1	-3	-11	32	50*	1.1
O=C1NC(=O)N(c2ccccc2F)C(=O)/C1=C/c1ccc(Sc2nc3ccccc3[nH]2)o1	1	1	9	-3	-6	0.9
O=C(c1ccc(Cl)cc1)C1CCCN(C2CCSCC2)C1 (stereo not given)	0	-2	-4	7	1	1
C=CC1CN2CCC1CC2[C@@H](OC(=O)c1ccc(OC)cc1)c1ccnc2ccccc12 (stereo not given in full)	-10	0	-6	0	54*	1.1
C=Cc1ccc(Cn2c(C(=O)O)c(C=O)c3ccccc32)cc1	-9	-1	-2	-5	0	1
CCOP(=O)(OCC)c1ccc(OP(=O)(c2cccc([N+](=O)[O-])c2)c2cccc([N+](=O)[O-])c2)cc1	x	0	x	5	3	x
COc1cc(C=C2C(=O)NC(=O)NC2=O)ccc1OCc1ccc([N+](=O)[O-])cc1	0	12*	52*	-1	4	0.5
O=[N+]([O-])/C=C/c1c(Cl)cccc1Cl	x	x	x	71*	x	x
Cc1nn(Cc2ccccc2Cl)c(C)c1C(=O)OCC(=O)N1CC(C)OC(C)C1 (stereo not given)	0	4	-3	-9	5	1
O=C1NC(=O)N(c2cccc(Cl)c2)C(=O)/C1=C\c1ccc(Sc2nc3ccccc3[nH]2)o1	-6	11*	4	3	2	1
C[CH2][Hg][S]c1ccccc1C(=O)O	x	x	x	62*	x	x
C[C@@H]1O[C@@H](O[C@@H]2C=C3CC[C@@H]4C(CC[C@]5(C)[C@@H](c6ccc(=O)oc6)CC[C@]45O)[C@@]3(C)CC2)[C@H](O)[C@H](O)[C@H]1O (stereo not given in full)	x	x	x	76*	x	x
CC(=O)OC1(C)CC(C)C(=O)C(C(O)CC2CC(=O)NC(=O)C2)C1 (stereo not given)	x	x	x	74*	x	x
C[C@@H]1C[C@@H]([C@H](O)CC2CC(=O)NC(=O)C2)C(=O)[C@@H](C)C1	x	x	x	30	x	x
C=CC1CN2CCC1CC2C(O)c1ccnc2ccccc12 (stereo not given)	x	x	x	21	x	x
